Assay outcomes from PubChem.
MC4R antagonist: MC4R antagonists of cAMP signaling, primary screen, cell-based, TR-FRET, antagonist arm of biased-ligand search. Melanocortin receptor 4 (Homo sapiens), P32245. MC4R-expressing cells, MTII-stimulated cAMP, LANCE TR-FRET. inhibition, % at 6.5 µM. hit rate 0.48% among 360,000;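 active means inhibition above its plate's cutoff, the mean of tested wells on that plate plus 3 SD, cut at about 29% in these data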;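 further: 0% = Melanotan II alone and 100% = Melanotan II plus saturating MCL0020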
Target sequence (P32245 whole entry, looked up): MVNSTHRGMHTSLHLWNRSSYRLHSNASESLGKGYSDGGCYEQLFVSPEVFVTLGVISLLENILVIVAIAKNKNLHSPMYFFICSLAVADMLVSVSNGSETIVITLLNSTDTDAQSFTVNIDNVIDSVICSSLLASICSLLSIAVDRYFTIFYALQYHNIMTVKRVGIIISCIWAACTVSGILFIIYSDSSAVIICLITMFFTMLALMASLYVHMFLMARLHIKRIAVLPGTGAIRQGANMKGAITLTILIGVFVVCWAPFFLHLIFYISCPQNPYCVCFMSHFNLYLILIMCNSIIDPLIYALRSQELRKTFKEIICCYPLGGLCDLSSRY
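Material – human MC4R-expressing U2OS cells · Repeats – no replicates · Detection – TR-FRET with Eu-cAMP and labeled anti-cAMP, 671 nm · Times – compound 30 min, challenge 1 h, detection 1 h · Compound – single nominal compound dose of 6.5 µM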
MC4R barr agon: MC4R agonists recruiting beta-arrestin, primary screen, cell-based, luminescence, agonist arm of biased-ligand search; hit rate 0.98% among 360,000; U2OS MC4R beta-arrestin complementation; percent of melanotan II response, DMSO zero; activation, % at 8.9 µM; AID 540308, 2011; Melanocortin receptor 4 (Homo sapiens), P32245;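 active means activation above a per-plate cutoff, the mean activation of sample wells on that plate plus 3 SD, cut at about 8% in these data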
NALP1 yeast inh: NALP1 inflammasome inhibitors in reconstituted yeast, colorimetric, S. cerevisiae, triplicate retest | inhibition, % at 10 µM | hit rate 0.61% among 280,000 | S. cerevisiae NALP1/ASC/caspase-1 growth, X-gal OD620, 72 h; in the data active means inhibition mostly above about 24%, no sharp cut-off; inactive means mostly below about 32%
Bfl-1 A1 inh: caspase 3/7 activation in MEF A1-2A-BIM cells, primary screen, A1 inhibitor project, cell-based, luminescence, HTS | Caspase-Glo 3/7 luminescence, 3 h; percent of clofoctol response, vehicle zero | caspase activation, % (no concentration beside the values) | hit rate 0.066% among 330,000;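 active means over half of replicate activation scores above 10%, or exactly half above 10 with the replicate mean above 10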
NLRP3 yeast inh: NALP3 inflammasome inhibitors in reconstituted yeast, primary screen, luminescence, uHTS; AID 2825, 2010; Yeast reconstituted NLRP3/ASC/caspase-1, beta-gal luminescence, 24 h; inhibition, % at 10 µM; hit rate 0.39% among 330,000;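 active means inhibition of 50% or more; inactive means inhibition below 50%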;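 further: plate controls were induced DMSO wells for no effect and uninduced yeast grown without galactose for full effect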
TbMetRS inhib: T. brucei MetRS inhibitors, primary screen, biochemical, luminescence; purified T. brucei MetRS, ATP depletion, Kinase-Glo luminescence; inhibition, % at 11.9 µM; hit rate 0.4% among 360,000; AID 624268, 2012;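 active means inhibition above a per-plate cutoff of the control wells' mean inhibition plus 3 SD, cut at about 5.5% in these data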;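 further: 0% = DMSO wells median and 100% = median of wells with control inhibitor compound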
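Measured by: Kinase-Glo luciferase luminescence reporting remaining unconsumed ATP. Material: purified T. brucei MetRS enzyme. Doses: 11.9 µM compound single dose, 0.9% DMSO. Medium: HEPES buffer containing pyrophosphatase, BSA, spermine, DTT. Times: 15 min preincubation, 2 h reaction, all 25 °C. Reagent: methionine, ATP and bulk E. coli tRNA.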
U2OS cAMP counter: nonselective cAMP signaling inhibitors, parental cells, counter-screen for MC4R biased antagonist project, cell-based, TR-FRET, U2OS, forskolin, triplicate. shares compounds with MC4R antagonist. LANCE TR-FRET. hit rate 26% among 1,600. inhibition, % at 6.5 µM;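 active means mean inhibition over triplicates above the low-control well mean plus 3 SD, set per campaign, cut at about 13% in these data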;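 further: signal is single emission at 671 nm which falls as cellular cAMP rises; 0% = forskolin-stimulated wells and 100% = buffer without forskolin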
MC4R cAMP antag: MC4R cAMP antagonists, retest, confirmation, cell-based, TR-FRET; shares compounds with MC4R antagonist; MC4R-expressing cells, MTII-stimulated cAMP; inhibition, % at 6.5 µM; hit rate 27% among 1,600; in the data active means inhibition above about 29%;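 further: 0% = agonist stimulated wells alone and 100% = agonist stimulated wells plus saturating reference antagonist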
* marks the source's active call; other numbers are inactive results; nt = no result shown. Hits are enriched below; roughly 2.5% of the tested compounds scored in any of these assays.

SMILES	MC4R antagonist	MC4R barr agon	NALP1 yeast inh	Bfl-1 A1 inh	NLRP3 yeast inh	TbMetRS inhib	U2OS cAMP counter	MC4R cAMP antag
CS(=O)(=O)c1nc(-c2ccc(Br)cc2)cc(-c2ccccc2)c1C#N	43*	4	-3	-1	6	-1	25*	65*
COc1cc(C(=S)N2CCOCC2)ccc1OC(=O)c1ccc([N+](=O)[O-])cc1[N+](=O)[O-]	37*	-1	0	0	12	0	6	28
O=C(CNC(=O)C(c1ccccc1)c1ccccc1)OCc1ccccc1	30*	0	0	-1	9	0	13	19
Nc1ncnc2c1ncn2[C@@H]1O[C@H](CNCc2ccc(-c3cc(C(F)(F)F)ccc3Cl)o2)[C@@H](O)[C@H]1O	-3	0	nt	nt	nt	0	nt	nt
CCOc1cc(N2CCOCC2)c(OCC)cc1NCC(=O)N1CCN(Cc2ccccc2)CC1	29*	0	nt	-1	6	0	1	1
Cc1cc(NC(=O)CSc2nc3c(c(-c4cccnc4)c2C#N)CCC3)no1	47*	3	6	0	-2	-1	19*	57*
O=C(/C=C/c1ccco1)OCC1CCCN2CCCCC12 (centres undefined)	31*	-3	18	1	11	1	-2	-6
COC(=O)c1ccc2c(=O)[nH]c(CCl)nc2c1	30*	-1	-4	0	-17	0	5	7
CN(NS(=O)(=O)c1ccc(Br)cc1)c1nc(C(F)(F)F)nc2ccccc12	32*	0	-14	0	-48	0	1	-1
COc1ccc(N(C)S(=O)(=O)c2cccc(C(=O)OCC(=O)NCc3ccccc3OC)c2)cc1	30*	-1	nt	0	-6	0	3	5
COc1cc(C2CC(=O)Oc3c2c(=O)n(C)c2ccccc32)cc(OC)c1OC (centres undefined)	38*	-2	-14	0	3	0	0	4
CCOC(=O)/C=C/C(=O)Nc1ccc(Oc2ccccc2)cc1	46*	-1	5	-1	-4	-1	28*	53*
N/C(CC(=O)Nc1ccc(F)c(Cl)c1)=N\OC(=O)c1cccs1	36*	0	24	0	1	3	-4	4
CCCOc1cccc(OCCSc2nc(C)cc(=O)[nH]2)c1	3	0	20	-2	23	0	nt	nt
O=[N+]([O-])c1cc(-c2nc(-c3ccncc3)no2)cc([N+](=O)[O-])c1	13	-2	28	1	13	0	nt	nt
CCC(=O)N1CCc2cc(S(=O)(=O)CCC(=O)NCc3cccc(OC)c3)ccc21	14	2	10	0	-1	0	nt	nt
CCOc1ccc(/C=N/NC(=O)c2ccc(Cn3cc([N+](=O)[O-])cn3)o2)cc1	1	0	11	-2	14	-1	nt	nt
COc1ccc(OC)c(NC(=O)C2(C)CCN2C(C)C)c1 (centres undefined)	4	1	nt	nt	nt	0	nt	nt
CCOC(=O)C1CCN(C(=O)C(C)Sc2nnc3ccccn23)CC1 (centres undefined)	6	-1	nt	1	17	0	nt	nt
O=S(=O)(Nc1ccccc1N1CCOCC1)c1c(F)cc(F)cc1Br	21	3	nt	1	2	0	nt	nt
CC(C)CNC(=O)C1(C)CCCN1Cc1ccc(S(C)(=O)=O)cc1 (centres undefined)	3	-1	nt	nt	nt	0	nt	nt
CC(=O)OC1COC(OC2C(O)C(C)OC(OC3C(OC4CCC5(C)C(CCC6(C)C5CC=C5C7CC(C)(C)CCC7(C(=O)O)CCC56C)C4(C)CO)OCC(O)C3O)C2O)C(O)C1OC(C)=O (centres undefined)	nt	nt	-13	0	15	nt	nt	nt
CCSc1ccc(C(=O)Nc2ccc(Br)cn2)cc1[N+](=O)[O-]	0	6	1	1	24	0	nt	nt
CC(C)(C)c1ccc(C(=O)OC/C(O)=C(\C#N)c2nc3ccccc3s2)cc1	29*	1	12	0	1	0	2	6
CCOc1ccc(S(=O)(=O)NCCC(=O)N(C)Cc2cccs2)cc1	4	-4	nt	0	3	0	nt	nt
SMILES	MC4R antagonist	MC4R barr agon	NALP1 yeast inh	Bfl-1 A1 inh	NLRP3 yeast inh	TbMetRS inhib	U2OS cAMP counter	MC4R cAMP antag
COc1cc(/C=N/Nc2nc(Nc3ccc(C)cc3)nc(-n3nc(C)cc3C)n2)cc(OC)c1OC	29*	4	42*	0	-2	0	7	30*
COc1ccc(/C=N/Nc2cc(C)nc(NS(=O)(=O)c3ccc(C)cc3)n2)cc1	32*	-2	14	1	-2	0	2	21
O=C(Nc1ccccc1)OC1CCC2CC1CCC2OC(=O)Nc1ccccc1 (centres undefined)	32*	1	15	0	-9	-1	2	32*
COc1ccc(/C=C2\C(=O)N(c3c(Cl)cc(Cl)cc3Cl)N=C2NC(=O)c2cccc([N+](=O)[O-])c2)cc1	32*	-1	-4	0	nt	0	-1	7
CC1CCCC(NC(=O)Cc2ccc(Br)cc2)C1C (centres undefined)	4	2	3	0	11	0	nt	nt
CC(C(=O)NCCc1ccccc1)N1c2cccc3cccc(c23)S1(=O)=O (centres undefined)	8	-4	20	1	-2	0	nt	nt
O=C(c1ccc([N+](=O)[O-])cc1)N1CCc2ccccc2C1	29*	2	15	0	16	0	4	-3
CC(=O)NC(CC(=O)OCC(=O)c1c(N)n(C)c(=O)n(C)c1=O)c1ccccc1 (centres undefined)	30*	-2	2	0	0	0	7	5
COC(=O)CSc1nnc(-c2ccc(S(=O)(=O)N3CCCC3)cc2)o1	34*	0	6	0	9	-1	14*	24
O=C1N/C(=C/c2cccn2-c2ccc(F)cc2)C(=O)N1Cc1ccccc1F	-5	8	42	1	4	-1	nt	nt
O=C(O)CNC(=O)C(c1ccccc1)c1ccccc1	4	-1	nt	1	5	-1	nt	nt
COC(=O)c1ccc(C2C(Oc3ccc(OC)cc3)C(=O)N2CCc2ccc(OC)c(OC)c2)cc1 (centres undefined)	1	6	13	0	-11	0	nt	nt
N#Cc1c(N2CCSCC2)nsc1-c1ccccc1Cl	29*	-2	14	0	nt	-1	24*	47*
